{
  "source": "PubChem BioAssay AID2237",
  "about": "(Johns Hopkins Ion Channel Center, 2010)",
  "note": "About 1,500 (0.48%) of roughly 310,000 compounds were called active. This is one part of a sample in which actives are shown more often than they occur.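 Rule for the calls: active = B-score above 5 SD of library B-scores, and initial fluorescence ratio not above library mean plus 5 SD; inactive = the rest.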",
  "data": [
    {"target": "Short transient receptor potential channel 4 (Mus musculus) (UniProt Q9QUQ5)", "sequence (Q9QUQ5 whole entry, looked up)": "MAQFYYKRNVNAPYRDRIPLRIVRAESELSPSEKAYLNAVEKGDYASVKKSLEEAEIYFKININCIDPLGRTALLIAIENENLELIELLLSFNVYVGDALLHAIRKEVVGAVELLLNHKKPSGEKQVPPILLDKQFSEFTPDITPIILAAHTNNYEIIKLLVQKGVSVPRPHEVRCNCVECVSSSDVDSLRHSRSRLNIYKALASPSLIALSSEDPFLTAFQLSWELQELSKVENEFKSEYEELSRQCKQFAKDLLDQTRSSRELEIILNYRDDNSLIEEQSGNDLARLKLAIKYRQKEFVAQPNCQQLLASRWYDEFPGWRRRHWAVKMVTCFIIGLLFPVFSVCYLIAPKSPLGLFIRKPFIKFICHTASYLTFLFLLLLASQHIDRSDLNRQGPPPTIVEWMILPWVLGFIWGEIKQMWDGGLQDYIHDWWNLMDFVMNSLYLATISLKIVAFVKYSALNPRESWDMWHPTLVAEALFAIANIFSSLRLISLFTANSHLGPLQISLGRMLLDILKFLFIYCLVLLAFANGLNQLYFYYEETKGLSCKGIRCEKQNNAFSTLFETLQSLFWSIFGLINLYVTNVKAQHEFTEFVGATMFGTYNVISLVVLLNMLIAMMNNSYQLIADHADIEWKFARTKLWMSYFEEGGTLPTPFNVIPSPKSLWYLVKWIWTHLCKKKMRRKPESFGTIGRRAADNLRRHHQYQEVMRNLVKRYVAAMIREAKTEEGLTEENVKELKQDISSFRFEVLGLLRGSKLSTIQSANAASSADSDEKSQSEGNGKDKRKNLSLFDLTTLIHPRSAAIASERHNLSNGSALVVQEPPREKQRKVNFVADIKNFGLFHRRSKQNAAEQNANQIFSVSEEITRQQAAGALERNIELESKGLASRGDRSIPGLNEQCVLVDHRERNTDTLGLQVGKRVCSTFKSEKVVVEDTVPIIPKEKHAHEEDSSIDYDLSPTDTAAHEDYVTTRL", "assay": "activators of mouse TRPC4 channel, primary screen, Fluo4 calcium, HEK293 TRPC4beta/mu-opioid cells (AID 2237);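 for B-score: positive B-score marks a calcium rise read as TRPC4 activation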", "settings": "Fluo4 calcium fluorescence, at 10 µM; stronger effect = higher value", "procedure,_shortened": "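Material: TRPC4beta and mu-opioid receptor HEK293 stable cells | Incubation: 45 min room-temperature Fluo4 loading, 110 s read | Detection: Kinetic Fluo4 calcium fluorescence | Measure: Integrated baseline-normalised fluorescence ratio, converted to per-well B score | Benchmarks: Low control buffer alone, high control maximal DAMGO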", "values": [
      {"smiles": "c1ccc2sc(C3CCCNC3)nc2c1", "note": "(stereo not given)", "B-score": "159 (active)"},
      {"smiles": "CCN(CC)C(=O)c1ccc(NC(=O)c2cc(-n3cnnc3)ccc2Cl)cc1", "B-score": "inactive"},
      {"smiles": "CCN1CCN(c2nc3c(c(=O)[nH]2)CCC3)CC1", "B-score": "inactive"},
      {"smiles": "CCCCC(=O)N/N=C/c1c(O)n(CCC2=CCCCC2)c(=O)[nH]c1=O", "B-score": "inactive"},
      {"smiles": "CC(=C1C(=O)c2ccccc2C1=O)N1CCN(CCN=Cc2c(O)n(C)c(=O)n(C)c2=O)CC1", "B-score": "inactive"},
      {"smiles": "CCCCC(=O)N/N=C/c1c(O)n(-c2ccccc2)c(=O)[nH]c1=O", "B-score": "inactive"},
      {"smiles": "CC1C2Cn3c(nc4ccccc43)C1N(C)O2", "note": "(stereo not given)", "B-score": "inactive"},
      {"smiles": "COc1cc(OC)cc(C2(C#N)CCN(C)CC2)c1", "B-score": "inactive"},
      {"smiles": "O=C(c1cc2nc(-c3ccccc3)cc(-c3ccccc3)n2n1)N1CCC2(CC1)OCCO2", "B-score": "inactive"},
      {"smiles": "COc1ccc(CNCCc2ccc3c(c2)OCO3)c(OC)c1OC", "B-score": "inactive"},
      {"smiles": "O=C1NC(=O)C(C/C=C/c2ccccc2)C(=O)N1", "B-score": "inactive"},
      {"smiles": "COc1ccccc1N=C1SCCCN1C", "B-score": "inactive"},
      {"smiles": "Cn1c(C(=O)N2CCC(C(=O)N3CCC4(CC3)OCCO4)CC2)cc2sccc21", "B-score": "inactive"},
      {"smiles": "COc1ccccc1C1=NCc2nnc(CSC)n2-c2ccc(Cl)cc21", "B-score": "inactive"},
      {"smiles": "C[N+]1(C)CCOC(O)(c2ccc(-c3ccc(C4(O)C[N+](C)(C)CCO4)cc3)cc2)C1", "note": "(stereo not given)", "B-score": "inactive"},
      {"smiles": "C/C(=N/O)c1ccc2ccc3ccccc3c2c1", "B-score": "inactive"},
      {"smiles": "CCN(CC)CCOC(=O)c1cc2cc(COC)ccc2o1", "B-score": "inactive"},
      {"smiles": "O=c1c2ccccc2nc(-c2ccc(Cl)cc2Cl)n1-c1ccncc1", "B-score": "inactive"},
      {"smiles": "CN(C)C(=O)Oc1ccc(NC(=O)N2CCOCC2)cc1", "B-score": "inactive"},
      {"smiles": "COc1ccc(C(=O)C2CCCN(Cc3ccc(C)s3)C2)cc1OC", "note": "(stereo not given)", "B-score": "inactive"},
      {"smiles": "CSc1ccc(C(=O)C2CCCN(Cc3ccn[nH]3)C2)cc1", "note": "(stereo not given)", "B-score": "52 (active)"},
      {"smiles": "c1cncc(CNCCc2c[nH]c3ccccc23)c1", "B-score": "inactive"},
      {"smiles": "C=CCN1C(=O)C2(C(C(=O)OCC)=C(N)Oc3c2c(=O)oc2ccccc32)c2ccccc21", "note": "(stereo not given)", "B-score": "inactive"},
      {"smiles": "COC(=O)C1=C(c2ccccc2)C[C@@H]2CC[C@H]1N2C(=O)N1CCCCC1", "B-score": "inactive"},
      {"smiles": "c1ccc(CCN2CCC3(CC2)OCCO3)cc1", "B-score": "inactive"},
      {"smiles": "Cc1ccc(Cn2nnnc2CN2CCC(n3nnc4ccccc43)CC2)cc1", "B-score": "inactive"},
      {"smiles": "COc1ccc2c(c1O)-c1cccc3c1[C@@H](C2)N(C)CC3", "B-score": "inactive"},
      {"smiles": "CCCCC(=O)N/N=C/c1c(O)n(CC)c(=S)n(CC)c1=O", "B-score": "103 (active)"},
      {"smiles": "Cc1ccc(CN2CCCC(C(=O)c3ccc4c(c3)OCO4)C2)cc1C", "note": "(stereo not given)", "B-score": "inactive"},
      {"smiles": "CC(=NC1CCN(Cc2ccccc2)CC1)c1c(O)n(C)c(=O)n(C)c1=O", "B-score": "inactive"},
      {"smiles": "Cc1ccnc(-n2c(C)cc(/C=C3\\C(=O)NC(=S)N(C)C3=O)c2C)c1", "B-score": "inactive"},
      {"smiles": "c1ccc2sc(N3CCNCC3)nc2c1", "B-score": "173 (active)"},
      {"smiles": "CCCCCCCCCCCCn1ccc(=N)cc1", "B-score": "inactive"},
      {"smiles": "c1ccc(CCNC2CCCCCC2)cc1", "B-score": "inactive"},
      {"smiles": "COc1ccc(N=Cc2c(O)n(C)c(=O)[nH]c2=O)cc1", "B-score": "inactive"},
      {"smiles": "Cc1nc2ccccc2c(=O)n1-c1ccc(Cl)cc1Cl", "B-score": "inactive"},
      {"smiles": "CC(=O)N(C1=NCCCS1)c1ccccc1F", "B-score": "44 (active)"},
      {"smiles": "CCC1(C)CC(CCNCc2ccc(N(C)C)cc2)(c2ccc(F)cc2)CCO1", "note": "(stereo not given)", "B-score": "114 (active)"},
      {"smiles": "N#Cc1ccc(Cn2cc(C(=O)c3ccco3)c3ccccc32)cc1", "B-score": "inactive"},
      {"smiles": "Cc1nc2ccccn2c1P(=S)(N1CCCCC1)N1CCCCC1", "B-score": "87 (active)"},
      {"smiles": "CN(C)CCN(CC1CCCN(Cc2ccccc2F)C1)C(=O)Cc1ccc(F)c(F)c1", "note": "(stereo not given)", "B-score": "inactive"},
      {"smiles": "COC(=O)C1=C(c2cc3ccccc3s2)C[C@@H]2CC[C@H]1N2C(=O)NC(C)C", "B-score": "inactive"},
      {"smiles": "COC(=O)C1=C(c2cc3ccccc3s2)C[C@@H]2CC[C@H]1N2C(=O)NCCO", "B-score": "72 (active)"},
      {"smiles": "COc1ccc(CNCCc2c[nH]c3ccccc23)cc1OC", "B-score": "88 (active)"},
      {"smiles": "COC(=O)C1=C(c2cc3ccccc3s2)C[C@@H]2CC[C@H]1N2C(=O)NCc1cccc2ccccc12", "B-score": "inactive"}
    ]}
  ]
}
